Legend:
[1] = (§1) Activity against metalloenzyme Ribonucleoside diphosphate reductase was evaluated from a subcutaneously growing murine tumor (sarcoma 180) implanted in B6D2F3 male mice, in reference to hydroxy-urea at 0.1 conc
[2] = (§2) Activity against metalloenzyme Ribonucleoside diphosphate reductase was evaluated from a subcutaneously growing murine tumor (sarcoma 180) implanted in B6D2F3 male mice at 0.01 conc
In short: (§3)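 RdR from excised subcutaneous sarcoma 180 tumors in male B6D2F3 mice; chelators supplied in DMF. Enzyme-started at 37 °C, stopped by boiling at 0, 10, 20 min. Cytidine/deoxycytidine separated by cellulose TLC, radioactivity scanned. Protein by BSA-standard method.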

[3] = Activity against metalloenzyme Ribonucleoside diphosphate reductase was evaluated from a subcutaneously growing murine tumor (sarcoma 180) implanted in B6D2F3 male mice at 1.0 conc; in short: as §3
[4] = (§4) Activity against metalloenzyme Ribonucleoside diphosphate reductase was evaluated from a subcutaneously growing murine tumor (sarcoma 180) implanted in B6D2F3 male mice at 0.1 conc; in short: as §3
[5] = Inhibition of metalloenzyme Ribonucleoside diphosphate reductase.; design: concentration or dose not given beside the values; details: concentration not given here; in short: as §3
[6] = as §4; in short: as §3; remark: listed apart in the source
[7] = as §2; in short: as §3; remark: listed apart in the source
[8] = Activity against metalloenzyme Ribonucleoside diphosphate reductase was evaluated from a subcutaneously growing murine tumor (sarcoma 180) implanted in B6D2F3 male mice at 0.002 conc; in short: as §3
[9] = Activity against metalloenzyme Ribonucleoside diphosphate reductase was evaluated from a subcutaneously growing murine tumor (sarcoma 180) implanted in B6D2F3 male mice at 0.0002 conc; in short: as §3
[10] = Activity against metalloenzyme Ribonucleoside diphosphate reductase was evaluated from a subcutaneously growing murine tumor (sarcoma 180) implanted in B6D2F3 male mice at 0.02 conc; in short: as §3
[11] = Activity against metalloenzyme Ribonucleoside diphosphate reductase was evaluated from a subcutaneously growing murine tumor (sarcoma 180) implanted in B6D2F3 male mice at 0.033 conc; in short: as §3
[12] = Activity against metalloenzyme Ribonucleoside diphosphate reductase was evaluated from a subcutaneously growing murine tumor (sarcoma 180) implanted in B6D2F3 male mice at 0.00033 conc; in short: as §3
[13] = Activity against metalloenzyme Ribonucleoside diphosphate reductase was evaluated from a subcutaneously growing murine tumor (sarcoma 180) implanted in B6D2F3 male mice, in reference to hydroxy-urea at 0.033 conc
[14] = Activity against metalloenzyme Ribonucleoside diphosphate reductase was evaluated from a subcutaneously growing murine tumor (sarcoma 180) implanted in B6D2F3 male mice at 0.0033 conc; in short: as §3
[15] = as §1; remark: listed apart in the source
[16] = Activity against metalloenzyme Ribonucleoside diphosphate reductase was evaluated from a subcutaneously growing murine tumor (sarcoma 180) implanted in B6D2F3 male mice, in reference to hydroxy-urea at 0.007 conc
[17] = Activity against metalloenzyme Ribonucleoside diphosphate reductase was evaluated from a subcutaneously growing murine tumor (sarcoma 180) implanted in B6D2F3 male mice at 0.027 conc; in short: as §3

| inhibition [2] [%] | inhibition [3] [%] | inhibition [5] [%] | Compound | other results |
| --- | --- | --- | --- | --- |
| 24 | 79 | 73 | CC(=O)OCc1cnc(C)c(OC(C)=O)c1/C=N/Nc1ncccn1 | inhibition [1]: 37%; inhibition [4]: 43% |
| 0 |  | 81 | Cc1c(O)c(/C=N/N=c2\ccccn2C)c(CO)c[n+]1C |  |
|  | 78 | 78 | Cc1ncc(CO)c(/C=N/Nc2ncccn2)c1O |  |
| 22 | 59 | 73 | 1:2 Copper(II):1-[5'-Bromosalicylidene]-2-[isonicotinoyl]-hydrazine Formate Complex | inhibition [6]: 28% |
|  |  |  | CC(=O)OCc1cnc(C)c(O)c1/C=N/Nc1ncccn1 | inhibition [7]: 30% |
|  |  | 81 | CCOC(=O)C[n+]1ccc(C(=O)N/N=C/c2cc(Cl)ccc2O)cc1 | inhibition [8]: 10%; inhibition [9]: 18%; inhibition [10]: 77% |
|  |  |  | C[n+]1ccccc1N/N=C/c1cc(Cl)cc(Cl)c1O | inhibition [11]: 58%; inhibition [12]: 8%; inhibition [13]: 82%; inhibition [14]: 34% |
|  |  | 15 | Cc1c(O)c(/C=N/Nc2ncccn2)c(CO)c[n+]1C |  |
| 35 | 71 | 72 | 1:2 Copper(II):1-[5'-Bromosalicylidene]-2-[N-(ethoxy-carbonylmethyl)isonicotinoyl]hydrazine Sulfate Complex | inhibition [6]: 64% |
| 25 | 43 | 72 | Cc1ncc(CO)c(/C=N/Nc2nc(Cl)c(Cl)c(Cl)c2Cl)c1O | inhibition [4]: 18% |
|  | 0 | 15 | Cc1cc(O)nc(N/N=C/c2c(CO)cnc(C)c2O)n1 |  |
| 0 |  | 81 | CCOC(=O)C[n+]1ccc(C(=O)N/N=C/c2cc(Br)ccc2O)cc1 |  |
|  |  | 81 | Cc1ncc(CO)c(/C=N/Nc2[nH]cnc3ncnc2-3)c1O | inhibition [11]: 72%; inhibition [12]: 18%; inhibition [14]: 21% |
|  | 85 | 81 | Copper(II) Chelate of 1-[Pyridoxylidene]-2-[3',5'-chloro-2'-pyridyl]hydrazine Sulfate | inhibition [7]: 37%; inhibition [6]: 83% |
|  | 86 | 73 | Copper(II)-Chelate of 1-[Pyridoxylidene]-2-[2'-pyrimidyl]-hydrazine Sulfate | inhibition [7]: 38%; inhibition [15]: 37%; inhibition [6]: 78% |
| 0 |  |  | COc1ccc(COC(=O)N/N=C/c2c(CO)cnc(C)c2O)cc1 |  |
| 0 |  |  | Cc1c(O)c(/C=N/NC(=O)c2cc[n+](C)cc2)c(CO)c[n+]1C |  |
| 0 |  |  | C[n+]1ccc(C(=O)N/N=C/c2cc(Cl)cc(Cl)c2O)cc1 |  |
| 79 | 83 | 72 | Cc1ncc(CO)c(/C=N/Nc2ncc(Cl)cc2Cl)c1O | inhibition [7]: 78% |
|  |  | 82 | Oc1c(Cl)cc(Cl)cc1/C=N/Nc1ccccn1 | inhibition [11]: 65%; inhibition [12]: 12%; inhibition [14]: 34% |
| 0 |  |  | Oc1ccc(Br)cc1/C=N/Nc1ccccn1 |  |
|  |  |  | CC(=O)OCc1cnc(C)c(OC(C)=O)c1/C=N/Nc1ccccn1 | inhibition [1]: 37%; inhibition [7]: 31%; inhibition [4]: 68%; inhibition [15]: 37%; inhibition [6]: 68% |
|  | 82 | 81 | Copper(II) Chelate of 1-[Pyridoxylidene]-2-[5'-chloro-2'-pyridyl]hydrazine Sulfate | inhibition [7]: 27%; inhibition [6]: 65% |
| 72 |  |  | Cc1ncc(CO)c(/C=N/Nc2ccccn2)c1O | inhibition [16]: 15% |
| 79 | 79 | 72 | CCOC(=O)C[n+]1cc(CO)c(/C=N/Nc2ncccn2)c(O)c1C | inhibition [6]: 76% |
|  |  | 81 | Cc1ncc(CO)c(/C=N/NC(=O)c2ccnc3ccccc23)c1O | inhibition [17]: 63%; inhibition [9]: 11% |
|  |  |  | Cc1ncc(CO)c(/C=N/Nc2nnc(N/N=C/c3c(CO)cnc(C)c3O)c3ccccc23)c1O | inhibition [7]: 0% |
|  |  |  | Cc1ncc(CO)c(/C=N/CC/N=C/c2c(CO)cnc(C)c2O)c1O | inhibition [7]: 0% |
| 0 |  |  | Cc1ncc(CO)c(/C=N/NC(=O)c2cc[n+](C)cc2)c1O |  |
|  |  | 15 | CCOC(=O)C[n+]1cc(CO)c(/C=N/Nc2ccccn2)c(O)c1C |  |

Source: ChEMBL document CHEMBL1132415, “Domain-structured N1,N2-derivatized hydrazines as inhibitors of ribonucleoside diphosphate reductase: redox-cycling considerations” (J Med Chem, 1999)
